Consider 27 compounds from ChEMBL document CHEMBL1137789, “Synthesis, binding, and modeling studies of new cytisine derivatives, as ligands for neuronal nicotinic acetylcholine receptor subtypes” (J Med Chem, 2009).

What all share (type): cell membranes
Experiment [1] deals with Neuronal acetylcholine receptor subunit alpha-7 (Rattus norvegicus, UniProt Q05941). The experiment can be described thus: Displacement of [125I]alpha-bungarotoxin from alpha7 nicotinic acetylcholine receptor in rat brain cortex membrane homogenates. In outline: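 Cortex membrane homogenates from 21-day-old rats in buffer A (Tris-HCl pH 7 with salts, PMSF). Compounds (10 pM-10 mM) preincubated 30 min at rt, then overnight at rt with 1 nM final [¹²⁵I]-α-bungarotoxin. Nonspecific: 1 μM unlabeled α-bungarotoxin. Filtration, γ counting. Ki fitted by LIGAND from three independent competition experiments; no inhibition up to 200 μM taken as Ki >100 μM.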
Chain of Neuronal acetylcholine receptor subunit alpha-7 (Q05941 whole entry): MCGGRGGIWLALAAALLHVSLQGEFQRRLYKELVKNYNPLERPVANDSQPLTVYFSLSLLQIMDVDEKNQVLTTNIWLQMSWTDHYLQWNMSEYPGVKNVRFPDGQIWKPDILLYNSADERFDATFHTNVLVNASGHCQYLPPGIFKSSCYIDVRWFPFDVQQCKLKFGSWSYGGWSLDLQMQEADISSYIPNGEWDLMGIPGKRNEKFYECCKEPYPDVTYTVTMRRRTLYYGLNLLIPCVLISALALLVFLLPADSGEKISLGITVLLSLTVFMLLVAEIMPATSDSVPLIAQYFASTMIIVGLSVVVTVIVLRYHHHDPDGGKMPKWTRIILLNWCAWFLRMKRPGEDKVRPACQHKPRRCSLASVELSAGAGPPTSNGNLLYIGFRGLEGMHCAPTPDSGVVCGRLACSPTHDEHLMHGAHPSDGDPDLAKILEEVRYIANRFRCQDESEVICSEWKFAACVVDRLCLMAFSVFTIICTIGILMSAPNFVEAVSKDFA
Background: Displacement assays read how much labelled ligand stays bound in the presence of the test substance.

Experiment [2] addresses T1, Neuronal acetylcholine receptor; alpha4/beta2 (Rattus norvegicus, UniProt P09483+P12390). The experiment can be described thus: Displacement of [3H]cytisine from alpha4beta2 nicotinic acetylcholine receptor in rat brain cortex membrane homogenates.
Experiment [3] deals with T1, Neuronal acetylcholine receptor; alpha4/beta2. The experiment can be described thus: Displacement of (+/-)-[3H]epibatidine from alpha4beta2 nicotinic acetylcholine receptor in rat brain cortex membrane homogenates. In outline: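 Compounds (10 pM-10 mM) preincubated 30 min rt, then overnight at 4 °C with 0.005-0.1 nM final [³H]-epibatidine. Nonspecific: 100 nM epibatidine. Filtration, β counting. Ki by LIGAND fit of three independent experiments.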

Each structure is given as a SMILES string. Where only a bound is given, the exact number is not on record here.

T1 sequence (P09483 whole entry): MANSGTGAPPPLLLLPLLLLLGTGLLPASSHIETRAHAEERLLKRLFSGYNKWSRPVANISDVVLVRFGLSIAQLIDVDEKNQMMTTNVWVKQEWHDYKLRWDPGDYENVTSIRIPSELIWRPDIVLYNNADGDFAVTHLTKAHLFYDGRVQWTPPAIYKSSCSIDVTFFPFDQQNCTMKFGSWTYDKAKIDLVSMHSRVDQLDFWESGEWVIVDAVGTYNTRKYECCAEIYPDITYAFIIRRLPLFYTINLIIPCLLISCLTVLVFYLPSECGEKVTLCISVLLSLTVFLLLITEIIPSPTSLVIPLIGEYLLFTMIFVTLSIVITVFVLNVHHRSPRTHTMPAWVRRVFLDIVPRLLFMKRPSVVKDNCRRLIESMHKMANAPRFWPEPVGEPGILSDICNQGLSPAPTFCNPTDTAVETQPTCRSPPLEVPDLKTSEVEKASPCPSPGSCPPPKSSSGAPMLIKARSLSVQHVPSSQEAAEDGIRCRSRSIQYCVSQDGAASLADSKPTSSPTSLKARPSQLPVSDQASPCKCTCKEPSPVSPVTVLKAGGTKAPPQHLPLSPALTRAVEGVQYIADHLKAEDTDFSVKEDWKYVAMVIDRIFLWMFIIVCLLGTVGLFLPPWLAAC
T1 sequence (P12390 whole entry): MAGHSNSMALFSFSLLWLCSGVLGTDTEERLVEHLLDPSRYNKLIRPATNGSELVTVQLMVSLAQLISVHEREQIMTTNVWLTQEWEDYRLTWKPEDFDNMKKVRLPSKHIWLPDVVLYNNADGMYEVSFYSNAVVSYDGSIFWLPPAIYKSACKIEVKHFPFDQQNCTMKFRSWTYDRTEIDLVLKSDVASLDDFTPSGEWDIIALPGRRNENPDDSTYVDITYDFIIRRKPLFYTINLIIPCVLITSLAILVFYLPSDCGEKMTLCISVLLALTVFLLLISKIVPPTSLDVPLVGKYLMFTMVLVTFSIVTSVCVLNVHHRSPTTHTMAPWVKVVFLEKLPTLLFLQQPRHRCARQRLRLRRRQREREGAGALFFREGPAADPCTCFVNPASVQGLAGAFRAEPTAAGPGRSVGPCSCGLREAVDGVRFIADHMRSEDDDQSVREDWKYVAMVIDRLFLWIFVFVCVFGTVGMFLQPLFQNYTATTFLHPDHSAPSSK

As a reminder, the Ki is the dissociation constant of the complex between target and ligand, obtained from inhibition or displacement. Read a high Ki as a looser hold on the target. For the compound `CC(=O)CCN1C[C@@H]2C[C@H](C1)c1cccc(=O)n1C2`, the Ki in experiment [1] stood at 1240 nM; in experiment [2] it was 3.2 nM; in experiment [3] it was 8.7 nM.
`Cc1ccc(CCCN2C[C@@H]3C[C@H](C2)c2cccc(=O)n2C3)cc1`: the results for the inhibitory constant (Ki) in experiment [1] and in experiment [3] were > 50000 nM and 7200 nM, respectively.
As to `O=C(CCCN1C[C@@H]2C[C@H](C1)c1cccc(=O)n1C2)c1ccc(F)cc1`, the figures for the Ki in experiment [1], in experiment [2] and in experiment [3] were > 50000 nM, 670 nM and 965 nM, respectively.
Consider `NC(=O)CCN1C[C@@H]2C[C@H](C1)c1cccc(=O)n1C2`, for which the inhibition constant (Ki) came out at 3600 nM in experiment [1] and 35 nM in experiment [3].
The matching figures for `CC(=O)CCCN1C[C@@H]2C[C@H](C1)c1cccc(=O)n1C2`: > 50000 nM and 757 nM.
The matching figures for `O=c1cccc2n1C[C@H]1C[C@@H]2CN(Cc2cccnc2)C1`: > 100000 nM and 6600 nM.
With `O=c1cccc2n1C[C@H]1C[C@@H]2CN(CCc2ccccc2)C1`, the results for the Ki in experiment [1], in experiment [2] and in experiment [3] were 25000 nM, 78 nM and 28 nM, respectively.
On to `O=c1cccc2n1C[C@H]1C[C@@H]2CN(CCc2ccccn2)C1`, for which the inhibition constant (Ki) is > 100000 nM in experiment [1] and 941 nM in experiment [3].
As for `O=c1cccc2n1C[C@H]1C[C@@H]2CN(CCCCc2ccc(F)cc2)C1`, the inhibitory constant (Ki) was > 50000 nM in experiment [1] and 13000 nM in experiment [3].
The matching figures for `O=c1cccc2n1C[C@H]1C[C@@H]2CN(CCCc2cccnc2)C1`: > 100000 nM and 744 nM.
In the case of `O=c1cccc2n1C[C@H]1C[C@@H]2CN(CCCCc2ccccc2)C1`, the Ki came to 2220 nM in experiment [2] and 3900 nM in experiment [3].
`O=c1cccc2n1C[C@H]1C[C@@H]2CN(CCCc2ccccc2)C1`: the figures for the Ki in experiment [1], in experiment [2] and in experiment [3] were 13000 nM, 42 nM and 63 nM, respectively.
`O=C(CN1C[C@@H]2C[C@H](C1)c1cccc(=O)n1C2)c1ccccc1`: the Ki in experiment [1] was 2250 nM; in experiment [3] it was 17 nM.
Take `O=C(CCN1C[C@@H]2C[C@H](C1)c1cccc(=O)n1C2)c1ccccc1`: the Ki came out at 550 nM in experiment [1], 7.2 nM in experiment [2] and 2.6 nM in experiment [3].
For `O=C(CCN1C[C@@H]2C[C@H](C1)c1cccc(=O)n1C2)c1ccc(F)cc1`, in that order: 433 nM, 13 nM and 5.3 nM.
On to `Cc1ccc(CCN2C[C@@H]3C[C@H](C2)c2cccc(=O)n2C3)cc1`, for which the Ki in experiment [1] is > 50000 nM; in experiment [3] it was 727 nM.
On to `O=c1cccc2n1C[C@H]1C[C@@H]2CN(Cc2ccccc2)C1`, for which the Ki in experiment [1] is > 50000 nM; in experiment [2], 1000 nM; in experiment [3], 850 nM.
With `NC(=O)CN1C[C@@H]2C[C@H](C1)c1cccc(=O)n1C2`, the inhibitory constant (Ki) is > 50000 nM in experiment [1] and 7300 nM in experiment [3].
Consider `CCCCCN1C[C@@H]2C[C@H](C1)c1cccc(=O)n1C2`, for which the Ki came to 39700 nM in experiment [1], 43.5 nM in experiment [2] and 332 nM in experiment [3].
Regarding `O=C(CCCN1C[C@@H]2C[C@H](C1)c1cccc(=O)n1C2)c1ccccc1`, the inhibition constant Ki is > 50000 nM in experiment [1] and 816 nM in experiment [3].
The matching figures for `O=c1cccc2n1C[C@H]1C[C@@H]2CN(Cc2ccncc2)C1`: > 100000 nM and 675 nM.
In the case of `O=c1cccc2n1C[C@H]1C[C@@H]2CN(Cc2ccc(F)cc2)C1`, the inhibition constant (Ki) stood at 78700 nM in experiment [1], 183 nM in experiment [2] and 330 nM in experiment [3].
For the compound `O=c1cccc2n1C[C@H]1C[C@@H]2CN(CCc2ccc(F)cc2)C1`, the Ki in experiment [1] is > 50000 nM; in experiment [3], 1300 nM.
The matching figures for `O=c1cccc2n1C[C@H]1C[C@@H]2CN(CCc2ccncc2)C1`: 4200 nM and 7.2 nM.
As for `O=c1cccc2n1C[C@H]1C[C@@H]2CN(CCCc2ccc(F)cc2)C1`, the Ki in experiment [1] is > 50000 nM; in experiment [2], 611 nM; in experiment [3] it was 5000 nM.
Take `O=C(CN1C[C@@H]2C[C@H](C1)c1cccc(=O)n1C2)c1ccc(F)cc1`: the Ki in experiment [2] was 172 nM; in experiment [3], 409 nM.
`O=c1cccc2n1C[C@@H]1CNC[C@H]2C1` [CYTISINICLINE]: the figures for the Ki in experiment [1], in experiment [2] and in experiment [3] were 331 nM, 0.34 nM and 0.48 nM, respectively.
